Assay [1] has as its system Mus musculus. The experiment in a line: In vivo activity expressed as life span value of average treated / untreated AJ mice for 17.6/6 days (SEM value = 2.93). It is filed as functional, organism-based. A digest of the protocol:
(§1)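 Female AJ mice (20–25 g, 5–8 weeks) received 10^6 TA-3 ascites cells ip. From day 3 they got 0.1 mL ip of liposomal complex (1.5×10^-2 M in Ti complex, 0.9% NaCl), each dose equal to 6.2 mg/kg, daily for 1–5 consecutive days. Groups had 5–7 animals. Survival days are given as treated/untreated.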

Assay [2] has as its system Mus musculus. The experiment in a line: In vivo activity expressed as life span value of average treated / untreated CF-1 mice for 20/13 days (SEM value = 1.54). It is filed as functional, organism-based. A digest of the protocol: (§2)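 Female CF-1 mice (30–35 g, 5–8 weeks) received 10^6 TA-3 ascites cells ip. Three days later, daily ip injections of 0.1 mL DPPC-liposomal complex (1.5×10^-2 M in Ti complex, in 0.9% NaCl) began, each dose equal to 4.1 mg/kg, given for 1–5 consecutive days. Groups had 5–7 mice. Mean survival days are given as treated/untreated.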

For assay [3], the system named is HEp-2. Description: In vitro percentage of live HEP-2 cells after treatment at 80 uM. It is filed as functional, cell-based. As to conditions: Homo sapiens. A digest of the protocol:
(§3)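 Ti complex encapsulated in DPPC liposomes and diluted in 0.9% NaCl. It was added to monolayer cells grown in L-15 with 5% fetal calf serum, penicillin G and gentamicin at 37 °C and 100% humidity, then incubated 72 h at 37 °C. Cells were trypsinized and stained with 0.4% trypan blue, and live cells were counted in a Neubauer chamber. Viability is treated/control viable cells ×100. Five runs.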

Assay [4] relates to Vero. The experiment in a line: In vitro percentage of live Vero cells after treatment at 80 uM. To be noted: Chlorocebus sabaeus. It is filed as functional, cell-based. A digest of the protocol:
as §3

Assay [5] concerns Vero. The experiment in a line: In vitro percentage of live Vero cells after treatment at 100 uM. It is filed as functional, cell-based. As to conditions: Chlorocebus sabaeus. A digest of the protocol: as §3
The test system of assay [6] is Mus musculus. The experiment in a line: In vivo activity expressed as life span value of average treated / untreated AJ mice for 15/6 days (SEM value = 2.54). It is filed as functional, organism-based. A digest of the protocol: as §1
Assay [7] relates to Mus musculus. The experiment in a line: In vivo activity expressed as life span value of average treated / untreated CF-1 mice for 25/13 days (SEM value = 1.92). It is filed as functional, organism-based. A digest of the protocol:
as §2

In assay [8] the test system is Mus musculus. The experiment in a line: In vivo activity expressed as life span value of average treated / untreated AJ mice for 11.3/6 days (SEM value = 1.88). It is filed as functional, organism-based. A digest of the protocol: as §1
The subject of assay [9] is HEp-2. The experiment in a line: In vitro percentage of live HEP-2 cells after treatment at 100 uM. It is filed as functional, cell-based. As to conditions: Homo sapiens. A digest of the protocol: as §3
The test system of assay [10] is HEp-2. The experiment in a line: In vitro percentage of live HEP-2 cells after treatment at 500 uM. It is filed as functional, cell-based. To be noted: Homo sapiens. A digest of the protocol: as §3
The test system of assay [11] is Vero. Description: In vitro percentage of live Vero cells after treatment at 8 uM. As to conditions: Chlorocebus sabaeus. It is filed as functional, cell-based. A digest of the protocol:
as §3

The test system of assay [12] is Mus musculus. The experiment in a line: In vivo activity expressed as life span value of average treated / untreated AJ mice for 11.6/6 days (SEM value = 1.93). It is filed as functional, organism-based. A digest of the protocol: as §1
Assay [13] concerns Mus musculus. Description: In vivo activity expressed as life span value of average treated / untreated CF-1 mice for 25.2/13 days (SEM value = 1.94). It is filed as functional, organism-based. A digest of the protocol: as §2
The subject of assay [14] is Mus musculus. Description: In vivo activity expressed as life span value of average treated / untreated AJ mice for 9.6/6 days (SEM value = 1.55). It is filed as functional, organism-based. As to conditions: in the assay text read “9.3/6 days” for “9.6/6 days”. A digest of the protocol: as §1
The test system of assay [15] is Mus musculus. The experiment in a line: In vivo activity expressed as life span value of average treated / untreated CF-1 mice for 26/13 days (SEM value = 2). It is filed as functional, organism-based. A digest of the protocol: as §2
Assay [16] deals with Vero. Description: In vitro percentage of live Vero cells after treatment at 500 uM. It is filed as functional, cell-based. As to conditions: Chlorocebus sabaeus. A digest of the protocol:
as §3

Assay [17] has as its system HEp-2. Description: In vitro percentage of live HEP-2 cells after treatment at 8 uM. It is filed as functional, cell-based. To be noted: Homo sapiens. A digest of the protocol: as §3

As a reminder, the T/C is the ratio of treated to control. By viability is commonly meant a read-out of living cells in per cent, often relative to untreated cells. A higher viability goes with better survival. On to “cyclo-Tetrakis[bis(1-phenyl-3-methyl-4-benzoylpyrazol-5-onato)-mu-oxotitanium(IV)]”, for which the T/C in [1] was determined as 293%; in assay [2] it was 154%; in assay [6], 254%; in assay [7], 192%; in assay [8] it was 188%; in [12] it was 193%. The T/C in assay [13] was determined as 194%; in assay [14] it was 155%; in assay [15], 200%. Moreover, the viability was 77.4% in assay [3]; 98.4% in assay [4]; 97.1% in [5]; 40.3% in assay [9]; 30% in assay [10]; 100% in [11]. Besides, the viability in assay [16] stood at 95.2%; in [17] it was 77.4%.

Values taken from ChEMBL document CHEMBL1132950, “Synthesis, structure, and antitumor activity of a novel tetranuclear titanium complex” (J Med Chem, 2000).
